Screening data from PubChem.
ASAP1 GAP inh: inhibitors of human ASAP1 ArfGAP activity | Q9ULH1 | 360,000 tested, 0.19% active | inhibition, % at 16.5 µM | AID 624377 | ASAP1-stimulated ARF1 GTP hydrolysis, GDP FP detection; in the data active = inhibition above about 25%;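 note: 0% = vehicle with enzyme and substrate and 100% = no enzyme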
PLC-gamma1 inh: PLC-gamma1 (human) inhibition, primary screen | P19174 | purified PLC-gamma1, fluorogenic substrate, fluorescence | inhibition, % at 12.2 µM | 370,000 tested, 0.84% active | AID 720700; in the data active = inhibition above about 9.5%
ARFGAP1 inhibitor: inhibitors of rat ARFGAP1. Q62848. Arfgap1-stimulated ARF1 GTP hydrolysis, GDP FP detection. inhibition, % at 16.5 µM. 360,000 tested, 0.26% active. AID 651572;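 active = inhibition above a per-plate limit, mean inhibition of low control wells plus 3 SD, cut at about 25% in these data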;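 note: 0% = DMSO wells with enzyme and 100% = wells lacking Arfgap1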
Target sequence (Q62848 1-136 limits assumed): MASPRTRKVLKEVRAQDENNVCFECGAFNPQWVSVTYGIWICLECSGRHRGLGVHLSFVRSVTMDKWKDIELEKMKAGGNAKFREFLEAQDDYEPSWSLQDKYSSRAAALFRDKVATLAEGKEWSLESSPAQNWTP
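Material: truncated rat Arfgap1 GAP domain; Incubation: compound-enzyme preincubation 20 min, reaction 120 min, detection 60 min, 25 °C; Read-out: percent inhibition of Arfgap1-stimulated GTP hydrolysis; Technique: FP, GDP Alexa 633 tracer displaced from anti-GDP antibody, 620/688 nm; Controls: No-Arfgap1 wells (100%) versus DMSO full-reaction wells (0%); Replication: single well per compound.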
sPLA2-III inh: Blocks human group III sPLA2 activity; AID 743126; inhibition, % at 12.2 µM; QFRET BODIPY PC-A2 liposome hydrolysis, fluorescence; Q9NZ20; 370,000 tested, 0.56% active;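 active = inhibition above mean plus 3 SD of compounds lying within the high and low control bounds, cut at about 19% in these data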;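 note: 0% = median of test compound wells and 100% = no enzyme DMSO wells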
Target sequence (Q9NZ20 whole entry, looked up): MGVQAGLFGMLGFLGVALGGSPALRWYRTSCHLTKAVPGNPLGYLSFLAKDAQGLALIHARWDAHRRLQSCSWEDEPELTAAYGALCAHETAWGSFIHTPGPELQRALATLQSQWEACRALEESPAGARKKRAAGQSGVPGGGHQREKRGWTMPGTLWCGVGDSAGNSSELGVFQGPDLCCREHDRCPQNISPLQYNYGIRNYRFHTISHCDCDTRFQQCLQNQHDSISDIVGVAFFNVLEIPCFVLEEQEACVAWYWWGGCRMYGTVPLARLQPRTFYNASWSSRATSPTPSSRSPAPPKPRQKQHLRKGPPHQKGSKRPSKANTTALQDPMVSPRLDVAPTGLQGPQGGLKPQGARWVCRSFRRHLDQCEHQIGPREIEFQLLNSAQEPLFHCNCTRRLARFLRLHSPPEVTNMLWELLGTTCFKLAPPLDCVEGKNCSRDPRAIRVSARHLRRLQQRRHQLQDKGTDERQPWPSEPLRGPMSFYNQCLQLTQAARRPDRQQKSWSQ
PLC-beta3 inh: inhibitors of human phospholipase C beta3; Q01970; Purified PLC-beta3, fluorogenic substrate, fluorescence; inhibition, % at 12.2 µM; 370,000 tested, 0.18% active; AID 720704; in the data active = inhibition above about 11%;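 note: 0% = median of compound wells on plate and 100% = full blocker control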
ARFGAP1 inh conf: confirmation of rat ARFGAP1 inhibitors | shares compounds with ARFGAP1 inhibitor | ARFGAP1-stimulated ARF1 GTP hydrolysis, GDP tracer FP | inhibition, % at 16.5 µM | 890 tested, 30% active | AID 651608;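 active = average inhibition over triplicates above the hit cutoff set in the earlier primary screen, cut at about 25% in these data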;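 note: 0% = Arfgap1 plus ARF1-GTP with DMSO and 100% = wells lacking Arfgap1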
Starred values were filed as active, the others as inactive; i = inactive; · = not tested or not shown. In the library only some 1.9% were active in any assay of this set; here they are far more common.

SMILES	ASAP1 GAP inh	PLC-gamma1 inh	ARFGAP1 inhibitor	sPLA2-III inh	PLC-beta3 inh	ARFGAP1 inh conf
C=CCNc1nc(NCCOC)c2sc(-c3ccccc3)cc2n1	0	-21	28*	-10	-26	40*
COCCn1c(SCC(=O)N2CCC(C)CC2)nc2c(c1=O)SCC2	3	5	-5	3	-9	·
COc1ccc(CCC[C@H](CCC(=O)N(c2ccccc2)c2ccccc2)CCc2ccccc2)cc1	·	-2	·	-7	-3	·
CC1=NN(c2ccccc2)C(=O)C1C(=S)SC1CC(=O)NC1=O (stereo not given)	10	5	2	7	0	·
O=C(CSc1ccc(Cl)cc1)Nc1ccc(-c2nc3ccccc3[nH]2)cc1	3	0	25*	8	1	24
O=C(Nc1ccc(-c2cn3ccccc3n2)cc1)c1cccs1	-2	-28	25*	-1	-28	86*
CNc1nc(-c2c[nH]c3ccccc23)cs1	10	-12	31*	11	-18	1
COc1ccc(OCc2nnc(SCC(=O)c3ccccc3)o2)cc1	-11	1	32*	-36	-3	8
Cc1ccc(S(=O)(=O)NCCC(=O)Nc2cccc(S(=O)(=O)N3CCCC3)c2)cc1C	-2	2	34*	-26	3	2
O=C(N=Nc1c(O)[nH]c2ccccc12)c1cc(-c2cccs2)[nH]n1	22	1	30*	16	-10	32*
COc1ccc(C(=O)N/C(=C\c2ccccc2)C(=O)NCc2cccnc2)cc1	-4	-7	25*	5	-18	2
Cc1ccc2cc(C)c3nnc(SCC(=O)Nc4nc5c(s4)CCCC5)n3c2c1C	-11	4	27*	-33	5	-7
N#CCCn1cc(/C=N/NC(N)=S)c(-c2ccc(-c3ccccc3)cc2)n1	-3	1	27*	-12	-6	26*
Cc1nc(SCC(=O)N2CCOCC2)c2c(=O)n(C)c(=O)n(CC(C)C)c2n1	-9	0	6	2	0	·
Cc1ccc(CNC(=O)Cn2c(=O)c3sccc3n(Cc3ccc([N+](=O)[O-])cc3)c2=O)cc1	22	2	36*	1	1	55*
COc1cc(C(=O)O/N=C2\CCCc3c2ccc(OC)c3[N+](=O)[O-])cc(OC)c1OC	11	1	25*	1	3	-7
O=C(Nc1ccc(F)c(Cl)c1)c1ccc2sc([C@H]3C[C@H](O)[C@@H](CO)O3)nc2c1	13	-1	25*	0	-7	5
CCCCCc1c(C)nc(N2CCc3ccccc32)[nH]c1=O	6	4	26*	17	6	3
C=CCN1C(=O)[C@@H](CC(=O)NCc2ccc(C)o2)[C@]2(C(=O)OC)CCCCC=C12	·	3	·	-10	1	·
CC(C)=CC(=O)NCC1CCN(C(=O)C(=O)c2cc3ccccc3o2)CC1	-18	-1	18	0	1	·
Cc1nc(NCc2ccc(S(N)(=O)=O)cc2)c2c(C)c(C)sc2n1	22	1	44*	9	-8	32*
COC(=O)C1CN(Cc2ccc(OC)cc2)CCS(=O)(=O)N1Cc1cn(CCOC(C)=O)nn1 (stereo not given)	·	2	·	8	2	·
CC(=O)OCCCN1CCC2(CCCCC2)C1=O	·	-1	·	6	-2	·
Cc1ccc(C(=O)COC(=O)c2ccc3c(c2)C(=O)N(c2cccc4ncccc24)C3=O)cc1	-3	1	-9	3	0	·
Cc1ccc(NS(=O)(=O)c2cccc(C(=O)NCC(c3cccs3)N3CCOCC3)c2)cc1 (stereo not given)	19	2	-12	-19	-7	·
SMILES	ASAP1 GAP inh	PLC-gamma1 inh	ARFGAP1 inhibitor	sPLA2-III inh	PLC-beta3 inh	ARFGAP1 inh conf
Cc1cccc2nc(-c3cccc(NC(=O)c4ccc(Cl)cc4)c3)cn12	15	1	58*	-20	1	24
COc1ccccc1Cn1c(=S)[nH]c2cc(C(=O)NCCN3CCOCC3)ccc2c1=O	1	1	-9	12	1	·
Cn1c(=O)c2c(nc(SCc3cccnc3)n2Cc2ccccc2)n(C)c1=O	-10	1	26*	4	3	6
OCCN1CCCC12CCC(c1ccccc1)CC2 (stereo not given)	·	2	·	2	4	·
N#C/C(=C\c1ccc(Oc2ccc(C(F)(F)F)cc2[N+](=O)[O-])cc1)c1nc2ccccc2[nH]1	15	-25	25*	2	-27	10
COc1ccc(C(=O)Nc2ccc3[nH]ncc3c2)cc1	-12	-1	0	-2	-1	·
CCCc1ccc(Oc2cn[nH]c2-c2ccc(O)cc2O)cc1	15	5	30*	-68	2	18
C=CCN1[C@@H](Cc2ccccc2)COc2cccc(N3CCCC3)c2S1(=O)=O	·	-1	·	16	-7	·
CC(C)C[C@H]1COc2cc(Br)ccc2S(=O)(=O)N1Cc1cn(Cc2ccc(C(F)(F)F)cc2)nn1	·	-2	·	10	0	·
CCOc1ccc(/C=N/NC(=O)c2cc3c(OC)cc(OC)cc3[nH]2)cc1OC	18	-339	26*	-42	-484	47*
O=C(Cn1cccc1C(=O)c1ccccc1)NCCc1ccc(Cl)cc1	-5	0	0	1	-5	·
Cc1c(C#N)c(N)nc(Cl)c1C#N	2	-1	-9	-1	-1	·
CC(C)C[C@H]1CN(CCCC[C@H]2CNC(=O)C(=O)N2CC2CCCCC2)C(=O)C(=O)N1CCc1ccccc1	-14	0	30*	-3	3	3
CCN1CCN(Cc2ccc(NC(=O)c3cc(NC(=O)C(=O)c4c[nH]c5ccccc45)cc(OC)c3)cc2C(F)(F)F)CC1	20	-13	46*	-26	-20	36*
CCOC(=O)Cn1c(=O)cc(C)c2cccc(C)c21	6	2	30*	10	-6	5
CC(C)(C)c1ccc(-c2nnc(SCC(=O)Nc3cccc4ccccc34)n2Cc2ccco2)cc1	·	5	·	-22	2	·
C[C@]12CCC(=O)C=C1CC[C@@H]1[C@@H]2[C@@H](O)C[C@@]2(C)[C@H]1CC[C@]2(O)C(=O)CO	11	0	12	-1	1	·
COC(=O)C1CN(CCO)CCS(=O)(=O)N1Cc1cccc(Cl)c1 (stereo not given)	·	0	·	3	-2	·
CC(C)(C)NCc1cc(Br)ccc1OCc1cccs1	-15	4	11	-4	2	·
COc1ccc(CCNC(=O)c2ccccc2C(=O)NCCc2ccc(OC)cc2)cc1	-13	4	5	5	-6	·
